What all share (assay type): functional
Common to all, as to conditions: read-out: DIZ

Assay [1] deals with Aspergillus terreus. Briefly: Antifungal activity against Aspergillus terreus at 12.5 ug/ml after 72 hrs by well plate method. In a few lines:
(§1)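 Sabouraud agar: peptone 10 g, glucose 40 g, agar 20 g per litre water, pH 5.7. Spore suspension made from a loopful of fungus in 3 mL normal saline and lawned on 20 mL agar per dish. Excess decanted, plates dried 1 h at 37 °C. Wells punched and loaded with compound in DMSO (6.25 or 12.5 μg/mL). DMSO control. Triplicate plates held at 25 °C for 72 h. Inhibition zone diameter measured. A. terreus strain NCIM 1325.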

In assay [2] the test system is Penicillium sp. Briefly: Antifungal activity against Penicillium sp. at 6.25 ug/ml after 72 hrs by well plate method.
In assay [3] the test system is Escherichia coli. Briefly: Antibacterial activity against Escherichia coli at 6.25 ug/ml after 24 to 48 hrs by well plate diffusion method. Put shortly: (§2)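 Agar well diffusion: 15-20 mL agar per dish, plates dried 1 h at 37 ± 2 °C in laminar flow, then seeded. Wells cut with an agar punch, each loaded with compound dissolved in DMSO (6.25 or 12.5 μg/mL). DMSO solvent control, ciprofloxacin standard. Plates in triplicate, incubated 37 ± 2 °C for 24–48 h. Inhibition zone diameter read in mm, with SD.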

Assay [4] has as its system Salmonella sp. Briefly: Antibacterial activity against Salmonella sp. at 6.25 ug/ml after 24 to 48 hrs by well plate diffusion method. Put shortly: as §2
Assay [5] deals with Staphylococcus aureus. Briefly: Antibacterial activity against Staphylococcus aureus at 12.5 ug/ml after 24 to 48 hrs by well plate diffusion method. In a few lines:
as §2

The subject of assay [6] is Aspergillus niger. Briefly: Antifungal activity against Aspergillus niger at 12.5 ug/ml after 72 hrs by well plate method.
Assay [7] has as its system Aspergillus flavus. Briefly: Antifungal activity against Aspergillus flavus at 12.5 ug/ml after 72 hrs by well plate method.
Assay [8] concerns Aspergillus niger. Briefly: Antifungal activity against Aspergillus niger at 6.25 ug/ml after 72 hrs by well plate method.
The test system of assay [9] is Salmonella sp. Briefly: Antibacterial activity against Salmonella sp. at 12.5 ug/ml after 24 to 48 hrs by well plate diffusion method. In a few lines:
as §2

In assay [10] the test system is Xanthomonas sp. Briefly: Antibacterial activity against Xanthomonas sp. at 6.25 ug/ml after 24 to 48 hrs by well plate diffusion method. In a few lines: as §2
Assay [11] has as its system Staphylococcus aureus. Briefly: Antibacterial activity against Staphylococcus aureus at 6.25 ug/ml after 24 to 48 hrs by well plate diffusion method. In a few lines:
as §2

The subject of assay [12] is Xanthomonas sp. Briefly: Antibacterial activity against Xanthomonas sp. at 12.5 ug/ml after 24 to 48 hrs by well plate diffusion method. In a few lines:
as §2

Assay [13] concerns Penicillium sp. Briefly: Antifungal activity against Penicillium sp. at 12.5 ug/ml after 72 hrs by well plate method.
Assay [14] deals with Aspergillus flavus. Briefly: Antifungal activity against Aspergillus flavus at 6.25 ug/ml after 72 hrs by well plate method.
Assay [15] concerns Aspergillus terreus. Briefly: Antifungal activity against Aspergillus terreus at 6.25 ug/ml after 72 hrs by well plate method. Put shortly:
as §1

For assay [16], the system named is Escherichia coli. Briefly: Antibacterial activity against Escherichia coli at 12.5 ug/ml after 24 to 48 hrs by well plate diffusion method. In a few lines: as §2

With `Fc1ccc(-c2cc(-c3nc4cc(Cl)c(Cl)cc4[nH]3)c3cc(Cl)ccc3n2)cc1`, the zone of inhibition at 12.5 µg/mL came to 10 mm in the assay on Aspergillus terreus [1]; 12 mm with Staphylococcus aureus [5]; 12 mm in the assay on Aspergillus niger [6]; 13 mm with Aspergillus flavus [7]; 28 mm in the assay on Salmonella sp. [9]; 16 mm with Xanthomonas sp. [12]. For the same compound, the zone of inhibition at 12.5 µg/mL in the assay with Penicillium sp. [13] came to 19 mm; with Escherichia coli [16], 17 mm. In addition, the zone of inhibition at 6.25 µg/mL in the assay on Penicillium sp. [2] is 12 mm; in the assay on Escherichia coli [3], 12 mm; in the assay with Salmonella sp. [4], 20 mm; in the assay on Aspergillus niger [8], 12 mm; in the assay with Xanthomonas sp. [10] it was 14 mm; in the assay with Staphylococcus aureus [11] it was 10 mm. Besides, the zone of inhibition at 6.25 µg/mL amounted to 13 mm in the assay on Aspergillus flavus [14] and 9 mm with Aspergillus terreus [15].

In the case of `Fc1ccc(-c2cc(-c3nc4ccccc4[nH]3)c3ccccc3n2)cc1`, the zone of inhibition at 12.5 µg/mL was determined as 14 mm in the assay on Aspergillus terreus [1]; 13 mm in the assay on Staphylococcus aureus [5]; 12 mm in the assay with Aspergillus niger [6]; 12 mm with Aspergillus flavus [7]; 15 mm with Salmonella sp. [9]; 12 mm with Xanthomonas sp. [12]. Moreover, the figures for the zone of inhibition at 12.5 µg/mL with Penicillium sp. [13] and with Escherichia coli [16] were 17 mm and 16 mm, respectively. Besides, the zone of inhibition at 6.25 µg/mL with Penicillium sp. [2] stood at 15 mm; in the assay with Escherichia coli [3], 11 mm; with Salmonella sp. [4], 9 mm; with Aspergillus niger [8], 11 mm; in the assay with Xanthomonas sp. [10], 11 mm; in the assay with Staphylococcus aureus [11] it was 12 mm. The zone of inhibition at 6.25 µg/mL was determined as 11 mm in the assay on Aspergillus flavus [14] and 12 mm with Aspergillus terreus [15].

Take `Fc1ccc(-c2cc(-c3nc4cc(Cl)c(Cl)cc4[nH]3)c3ccccc3n2)cc1`: the zone of inhibition at 12.5 µg/mL in the assay with Aspergillus terreus [1] worked out at 11 mm; in the assay with Staphylococcus aureus [5] it was 16 mm; in the assay on Aspergillus niger [6], 12 mm; in the assay with Aspergillus flavus [7], 10 mm; in the assay on Salmonella sp. [9], 12 mm; in the assay with Xanthomonas sp. [12], 22 mm. For the same compound, the zone of inhibition at 12.5 µg/mL is 12 mm in the assay with Penicillium sp. [13] and 16 mm in the assay with Escherichia coli [16]. Further, the zone of inhibition at 6.25 µg/mL stood at 12 mm in the assay on Penicillium sp. [2]; 12 mm in the assay on Escherichia coli [3]; 11 mm in the assay with Salmonella sp. [4]; 10 mm with Aspergillus niger [8]; 20 mm in the assay with Xanthomonas sp. [10]; 12 mm in the assay on Staphylococcus aureus [11]. The zone of inhibition at 6.25 µg/mL in the assay with Aspergillus flavus [14] and in the assay on Aspergillus terreus [15] was 10 mm each time.

For the compound `Fc1ccc(-c2cc(-c3nc4ncccc4[nH]3)c3cc(F)ccc3n2)cc1`, the zone of inhibition at 12.5 µg/mL in the assay on Aspergillus terreus [1] was determined as 15 mm; with Staphylococcus aureus [5], 12 mm; in the assay on Aspergillus niger [6], 13 mm; in the assay on Aspergillus flavus [7], 14 mm; with Salmonella sp. [9], 13 mm; with Xanthomonas sp. [12] it was 16 mm. Further, the zone of inhibition at 12.5 µg/mL was found to be 15 mm in the assay with Penicillium sp. [13] and 13 mm in the assay with Escherichia coli [16]. The zone of inhibition at 6.25 µg/mL with Penicillium sp. [2] was 14 mm; in the assay with Salmonella sp. [4], 13 mm; in the assay on Aspergillus niger [8] it was 11 mm; in the assay with Xanthomonas sp. [10] it was 15 mm; in the assay on Staphylococcus aureus [11], 12 mm; in the assay with Aspergillus flavus [14], 11 mm. Moreover, the zone of inhibition at 6.25 µg/mL with Aspergillus terreus [15] is 10 mm.

With `Fc1ccc(-c2cc(-c3nc4ccc(Cl)cc4[nH]3)c3ccccc3n2)cc1`, the zone of inhibition at 12.5 µg/mL is 16 mm in the assay with Aspergillus terreus [1]; 13 mm in the assay with Staphylococcus aureus [5]; 18 mm in the assay with Aspergillus niger [6]; 16 mm in the assay on Aspergillus flavus [7]; 17 mm in the assay on Salmonella sp. [9]; 15 mm with Xanthomonas sp. [12]. Moreover, the zone of inhibition at 12.5 µg/mL was determined as 12 mm with Penicillium sp. [13] and 16 mm in the assay with Escherichia coli [16]. The zone of inhibition at 6.25 µg/mL with Penicillium sp. [2] was found to be 12 mm; with Salmonella sp. [4], 9 mm; in the assay on Aspergillus niger [8], 15 mm; in the assay on Xanthomonas sp. [10], 15 mm; in the assay with Staphylococcus aureus [11], 12 mm; in the assay on Aspergillus flavus [14] it was 11 mm. The zone of inhibition at 6.25 µg/mL in the assay on Aspergillus terreus [15] was found to be 10 mm.
